Legend:
[1] = test system: F-actin; experiment: F-actin fluorescence under actin inhibitor; format: cell-based
[2] = test system: C57 wild type mice; experiment: Isoproterenol-induced myocardial ischemia model in wild type mice; format: in vivo
Method in brief: (§1)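 Wild-type C57 or cre-lox transgelin knockout C57/BL6 mice, 24 per genotype, were split into normal, model and two treatment groups. Test compound was given orally at 10 mg/kg daily for one week; normal and model groups got saline. On day 5, isoproterenol 3 mg/kg i.p. was given (saline for normal group). After day 7, mice were anaesthetized with chloral hydrate for a three-needle-electrode ECG on a 40–42 °C pad.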

[3] = test system: HVSMCs; format: cell-based, human; settings: 10 μM
[4] = target: transgelin (Homo sapiens, UniProt Q01995); experiment: Biacore; settings: Biacore binding to transgelin, 25 °C, CM5 chip, NA = no activity
Sequence of transgelin (Q01995 whole entry): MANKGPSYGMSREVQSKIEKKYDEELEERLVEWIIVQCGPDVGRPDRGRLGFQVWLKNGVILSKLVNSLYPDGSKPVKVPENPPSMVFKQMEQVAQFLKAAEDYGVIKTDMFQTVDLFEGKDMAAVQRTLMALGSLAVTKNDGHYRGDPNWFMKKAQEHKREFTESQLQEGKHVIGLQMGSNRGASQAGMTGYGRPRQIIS
Method in brief: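 CM5 chip at 25 °C with PBS-EP running buffer. Transgelin was amine-coupled by EDC/NHS, the same way as actin (0.4 mg/mL in 10 mM phosphate pH 7.4, 12 min, then 1 M ethanolamine pH 8.5; about 4000 RU). Test compound was run over protein and blank channels at 0–25 uM at 20 μL/min. Association 3 min, dissociation 300 s; regeneration with 10 mM glycine-HCl pH 2.5.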

[5] = test system: actin; experiment: Hypoxia-induced actin degradation, fluorescence intensity; format: cell-based; settings: hypoxic group 264
[6] = test system: transgelin (−/−) mice; experiment: Isoproterenol-induced myocardial ischemia model in transgelin; format: in vivo; settings: 10 mg/kg
Method in brief: as §1

[7] = test system: F-actin; experiment: F-actin features in cells; format: cell-based, human; settings: versus control group
[8] = test system: actin; format: biochemical; settings: actin/transgelin plus compound
[9] = test system: transgelin and actin; format: binding; settings: disregarding the effect of SAA
[10] = test system: isolated myocardial tissue; experiment: Stimulation of isolated myocardial tissue
[11] = test system: actin; experiment: Multi-angle light scattering of actin aggregation; format: biochemical; settings: in presence of transgelin
[12] = test system: CASMCs; experiment: Cell contraction and F-actin formation in CASMCs; format: cell-based; settings: 10 μM
Method in brief: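 Coronary artery smooth muscle cells came from primary culture in DMEM with 10% foetal bovine serum. They were treated with test compound at 10 μM, and relative cell length and F-actin formation were assessed against untreated control.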

[13] = isoproterenol-treated model group, ISO 3 mg/kg i.p.

**Q.** How did the F-actin fluorescence intensity ([1]; vincristine alone, control 395) turn out when `CC[C@]1(O)C[C@H]2CN(CCc3c([nH]c4ccccc34)[C@@](C(=O)OC)(c3cc4c(cc3OC)N(C=O)[C@H]3[C@@](O)(C(=O)OC)[C@H](OC(C)=O)[C@]5(CC)C=CCN6CC[C@]43[C@@H]65)C2)C1` [vincristine, reference compound] was run?
**A.** 139

**Q.** How did the “Serum AST level compared to normal group” value [2, 13] turn out when `CC(C)NCC(O)c1ccc(O)c(O)c1` (stereo not shown) [isoproterenol] was run?
**A.** 237% ± 19%

**Q.** What about the “Serum CK level compared to normal group” value [2, 13] of the same molecule?
**A.** 166% ± 14%

**Q.** And the “Serum CK-MB level compared to normal group” value [2, 13]?
**A.** 165% ± 24%

**Q.** What about the “Serum LDH level compared to normal group” value [2, 13] of the same molecule?
**A.** 174% ± 14%

**Q.** With `O=C(/C=C/c1ccc(O)c(O)c1/C=C/c1ccc(O)c(O)c1)O[C@H](Cc1ccc(O)c(O)c1)C(=O)O` [SAA, salvianolic acid A] as the molecule, how does the “Co-localization of transgelin and actin” value ([3]; control approximately 57%) read?
**A.** 78%

**Q.** What about the “Average length of VSMCs” value ([3]; control approximately 90 μm) of the same molecule?
**A.** ~80 μm

**Q.** What about the Kd [4] of the same molecule?
**A.** 7.11 µM

**Q.** And the Actin fluorescence intensity [5]?
**A.** 453

**Q.** What about the “CK, CK-MB, AST and LDH levels relative to transgelin (−/−) MI model group” value [6] of the same molecule?
**A.** not significantly changed

**Q.** And the “Therapeutic effect on myocardial ischemia” value [6]?
**A.** no therapeutic effect

**Q.** What about the F-actin fluorescence intensity ([1]; co-treatment with vincristine, vincristine alone 139) of the same molecule?
**A.** 373

**Q.** What about the “F-actin area, F-actin percentage area, total F-actin length and average F-actin length” value [7] of the same molecule?
**A.** increased

**Q.** And the Actin polymerization [8]?
**A.** marked increase in actin polymerization

**Q.** And the “Protein binding signal of transgelin and actin when SAA was added” value [9]?
**A.** 1.3 times

**Q.** And the Heart infarction ratio ([2]; 10 mg/kg oral daily for 7 days, wild type MI mice 11.2%)?
**A.** 4%

**Q.** What about the “Stimulation effect on isolated myocardial tissue” value [10] of the same molecule?
**A.** no stimulation effect

**Q.** And the “Polymerization (aggregation) of actin” value [11]?
**A.** further enhanced

**Q.** And the “Relative length of CASMCs” value [12]?
**A.** declined
